Measured values from different studies.
Each line is one published result; the experiments were not run side by side.
Target: Mitogen-activated protein kinase kinase kinase 13 (MAP3K13, Homo sapiens, UniProt O43283)
Sequence (O43283 1-966, as in one of the studies): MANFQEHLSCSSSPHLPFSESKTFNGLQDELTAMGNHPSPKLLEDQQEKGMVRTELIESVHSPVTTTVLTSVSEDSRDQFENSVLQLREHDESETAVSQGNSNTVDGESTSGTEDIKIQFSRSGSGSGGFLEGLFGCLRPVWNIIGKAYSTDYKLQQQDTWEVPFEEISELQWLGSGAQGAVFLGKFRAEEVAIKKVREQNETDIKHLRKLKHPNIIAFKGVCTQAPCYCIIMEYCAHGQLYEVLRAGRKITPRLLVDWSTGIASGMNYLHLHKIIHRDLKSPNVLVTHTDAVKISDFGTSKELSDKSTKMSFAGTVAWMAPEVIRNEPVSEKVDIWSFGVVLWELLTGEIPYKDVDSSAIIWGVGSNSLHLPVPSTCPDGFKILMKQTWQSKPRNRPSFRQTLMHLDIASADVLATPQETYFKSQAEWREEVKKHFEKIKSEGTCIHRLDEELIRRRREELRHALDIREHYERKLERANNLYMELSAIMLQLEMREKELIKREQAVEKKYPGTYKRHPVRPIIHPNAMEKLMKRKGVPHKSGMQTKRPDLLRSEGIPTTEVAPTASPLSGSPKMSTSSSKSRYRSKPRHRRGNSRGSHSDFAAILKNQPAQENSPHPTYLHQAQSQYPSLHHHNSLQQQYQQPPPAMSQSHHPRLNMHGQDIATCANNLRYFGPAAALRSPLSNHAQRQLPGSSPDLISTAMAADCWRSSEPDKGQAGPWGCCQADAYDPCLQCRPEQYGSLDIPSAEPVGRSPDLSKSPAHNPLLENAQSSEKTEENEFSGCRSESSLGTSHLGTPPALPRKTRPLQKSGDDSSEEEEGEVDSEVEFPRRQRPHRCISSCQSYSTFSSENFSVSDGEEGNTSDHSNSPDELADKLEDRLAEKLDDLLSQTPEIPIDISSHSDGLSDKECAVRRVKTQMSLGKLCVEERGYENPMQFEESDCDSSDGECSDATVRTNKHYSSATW

| SMILES | effect on | method | tested at | remaining binding |
| --- | --- | --- | --- | --- |
| O=C(c1ccc(Nc2ncc(Cl)c(-c3cc4ccccc4s3)n2)cc1)N1CCC(N2CCCC2)CC1 | binding | competition with immobilised ligand | 1 µM | 46% |
| C[C@@H]1CCN(c2nccc(-c3cnn4ncccc34)n2)C1 | binding | – | 1 µM | 71% |
| O=C(O)[C@@H]1[C@@H](Cn2nnc3ccccc3c2=O)CC[C@H]1C(=O)c1ccc(OCCC2CCOCC2)cc1 | cell-free assay | competition with immobilised ligand | 1 µM | 70% |
| CC1CCCN1c1nccc(-c2cnn3ncccc23)n1 (centres unmarked) | binding | – | 1 µM | 100% |
| O=C(NCCCN1CCOCC1)c1ccc(Nc2nccc(-c3cc4ccccc4s3)n2)cc1 | binding | competition with immobilised ligand | 1 µM | 79% |
| CN(C)c1nccc(-c2cnn3ncccc23)n1 | binding | – | 1 µM | 85% |
| c1cncc(-c2cccc(Nc3nccc(NC4CCCCC4)n3)c2)c1 | binding | competition with immobilised ligand | 10 µM | 83% |
| N[C@@H]1CCN(c2nccc(-c3cnn4ncccc34)n2)C1 | binding | – | 1 µM | 100% |
| O=C(NCCCN1CCOCC1)c1ccc(Nc2ncc(Cl)c(-c3ccc(Cl)s3)n2)cc1 | binding | competition with immobilised ligand | 1 µM | 92% |
| CN(c1nccc(-c2cnn3ncccc23)n1)C1CC1 | binding | – | 1 µM | 18% |
| CN1CCN(c2cnc3c(C4CCN(C(=O)c5ccc(OC(F)(F)F)cc5N)CC4)ncnc3c2)CC1 | cell-free assay | competition with immobilised ligand | 1 µM | 100% |
| COc1cnc(Nc2cccc(S(N)(=O)=O)c2)nc1N1CCN(c2ccccc2)C(=O)C1 | binding | competition with immobilised ligand | 1 µM | 100% |
| COCCOc1nc(-c2ccc(Cl)nc2)nc2c1CN(C(=O)c1ncn3ccccc13)CC2 | cell-free assay | competition with immobilised ligand | 0.1 µM | 87% |
| CCN1CCN(Cc2ccc(C(=O)Nc3ccc(C)c(Oc4ccc5c(c4)CC(=O)N5)c3)cc2C(F)(F)F)CC1 | binding | competition with immobilised ligand | 1 µM | 100% |
| CO[C@@H](C)c1c(Nc2ccc([C@H](N(C)C(=O)C3CCS(=O)(=O)CC3)C(F)(F)F)cc2)cnc2cc(Cl)nn12 | cell-free assay | competition with immobilised ligand | 1 µM | 78% |
| O=C(NCC1CCOCC1)c1n[nH]cc1NC(=O)c1c(F)cccc1F | binding | competition with immobilised ligand | 1 µM | 84% |
| CC(=O)C1=C(C)N(c2cccc(C(F)(F)F)c2)C(=O)N[C@@H]1c1ccc(C#N)nc1 | cell-free assay | competition with immobilised ligand | 1 µM | 92.4% |
| Cc1cnn2ncc(-c3ccnc(N(C)C)n3)c2c1 | binding | – | 1 µM | 70% |
| COc1ccc2c(c1)O[C@H](c1ccc(OC)c(OC)c1)C[C@@H]2NC(=O)C1(c2ccc3c(c2)OC(F)(F)O3)CC1 | cell-free assay | competition with immobilised ligand | 1 µM | 91% |
| CNC(=O)[C@@H]1CC[C@@H](n2c(-c3ccc4cnccc4c3)nc3ccc(C(=O)NCc4cccc(C(N)=O)c4)cc32)C1 | binding | competition with immobilised ligand | 1 µM | 100% |
